Assay results taken from ChEMBL document CHEMBL1133671, “Synthesis and SAR of new 5-phenyl-3-ureido-1,5-benzodiazepines as cholecystokinin-B receptor antagonists” (J Med Chem, 2000).

How the values were obtained:
[1] = target: T1, Cholecystokinin receptor type A (Rattus norvegicus, UniProt P30551); assay: In vitro inhibition of binding of [3H]pCCK-8 against Cholecystokinin type A receptor of rat pancreatic membranes; assay type: cell membranes, Membrane
T1 sequence (P30551 whole entry): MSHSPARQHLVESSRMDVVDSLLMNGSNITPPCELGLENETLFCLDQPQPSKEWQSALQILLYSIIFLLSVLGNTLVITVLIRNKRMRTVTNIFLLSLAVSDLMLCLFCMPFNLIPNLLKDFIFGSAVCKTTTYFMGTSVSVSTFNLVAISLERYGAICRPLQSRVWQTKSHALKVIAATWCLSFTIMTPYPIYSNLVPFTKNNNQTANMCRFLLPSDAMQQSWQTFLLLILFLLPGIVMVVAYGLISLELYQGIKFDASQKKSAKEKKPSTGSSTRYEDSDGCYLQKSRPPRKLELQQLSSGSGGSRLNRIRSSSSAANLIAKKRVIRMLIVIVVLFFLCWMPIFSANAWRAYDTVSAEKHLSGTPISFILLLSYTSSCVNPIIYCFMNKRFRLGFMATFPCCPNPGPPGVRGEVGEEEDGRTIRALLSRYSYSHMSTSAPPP
Outline: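 Radioligand displacement of [3H]CCK-8S from membranes: rat pancreas for the CCK-A receptor and guinea-pig cerebral cortex for the CCK-B receptor, using slightly modified published methods. Values are means of n experiments.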

Cavia porcellus = species on record: Cavia porcellus; assay: Selectivity factor between CCK-B and CCK-A receptors

| SMILES | Ki [1] | Ratio (Cavia porcellus) |
| --- | --- | --- |
| CC(C)(C)CCN1C(=O)C(NC(=O)Nc2ccccc2)C(=O)N(c2ccccc2F)c2ccccc21 (racemic) | 70.8 nM | 74 |
| CSc1cccc(NC(=O)NC2C(=O)N(CCC(C)(C)C)c3ccccc3N(c3ccccc3F)C2=O)c1 (racemic) | 11.7 nM | 16 |
| CN(C)c1cccc(NC(=O)NC2C(=O)N(CCC(C)(C)C)c3ccccc3N(c3ccccc3F)C2=O)c1 (racemic) | 19.5 nM | 32 |
| CC(C)CC(C)N1C(=O)C(NC(=O)Nc2ccccc2)C(=O)N(c2ccccc2)c2ccccc21 (racemic) | 115 nM | 55 |
| O=C(Nc1ccccc1)NC1C(=O)N(CCC23C[C@H]4C[C@@H](C2)C[C@@H](C3)C4)c2ccccc2N(c2ccccc2)C1=O (mixture of isomers) | 219 nM | 6 |
| CC(C)CCN1C(=O)C(NC(=O)Nc2ccccc2)C(=O)N(c2ccccc2F)c2ccccc21 (racemic) | 195 nM | 25 |
| CC(C)CCN1C(=O)C(NC(=O)Nc2cccc(N(C)C)c2)C(=O)N(c2ccccc2F)c2ccccc21 (racemic) [listing 1 of 2 here] | 126 nM | – |
| O=C(Nc1ccccc1)NC1C(=O)N(CC2[C@H]3C[C@@H]4C[C@@H](C[C@H]2C4)C3)c2ccccc2N(c2ccccc2)C1=O (mixture of isomers) | 83.2 nM | 48 |
| CC(C)C(C)CN1C(=O)C(NC(=O)Nc2ccccc2)C(=O)N(c2ccccc2)c2ccccc21 (racemic) | 123 nM | 110 |
| CN(C)c1ccc(NC(=O)NC2C(=O)N(CCC3CCCC3)c3ccccc3N(c3ccccc3F)C2=O)cc1 (racemic) | 661 nM | 141 |
| CC(C)(C)CCN1C(=O)C(NC(=O)Nc2ccccc2)C(=O)N(c2ccccc2)c2ccccc21 (racemic) | 112 nM | 166 |
| CN(C)c1cccc(NC(=O)NC2C(=O)N(CCC3CCCC3)c3ccccc3N(c3ccccc3F)C2=O)c1 (racemic) | 47.9 nM | 71 |
| CC(C)CCN1C(=O)C(NC(=O)Nc2cccc(N(C)C)c2)C(=O)N(c2ccccc2F)c2ccccc21 (racemic) [listing 2 of 2 here] | – | 501 |
| CC(O)C(O)Nc1cccc(NC(=O)NC2C(=O)N(CC34C[C@H]5C[C@@H](C3)C[C@@H](C4)C5)c3ccccc3N(c3ccccc3)C2=O)c1 (mixture of isomers) | – | 575 |
| O=C(O)CCCOc1ccc(NC(=O)NC2C(=O)N(CC34C[C@H]5C[C@@H](C3)C[C@@H](C4)C5)c3ccccc3N(c3ccccc3)C2=O)cc1 (single isomer, unassigned; (+)) | > 10000 nM | > 2630 |
| O=C(Nc1cccc(O)c1)NC1C(=O)N(CC23C[C@H]4C[C@@H](C2)C[C@@H](C3)C4)c2ccccc2N(c2ccccc2)C1=O (single isomer, unassigned; (+)) | 1580 nM | 550 |
| Nc1cccc(NC(=O)NC2C(=O)N(CC34C[C@H]5C[C@@H](C3)C[C@@H](C4)C5)c3ccccc3N(c3ccccc3)C2=O)c1 (single isomer, unassigned; (+)) | 4070 nM | 13800 |
| CC(O)C(O)Nc1cccc(NC(=O)NC2C(=O)N(CC34C[C@H]5C[C@@H](C3)C[C@@H](C4)C5)c3ccccc3N(c3ccccc3)C2=O)c1 (single isomer, unassigned; (+)) [listing 1 of 2 here] | 7410 nM | – |
| CC(C)CCN1C(=O)C(NC(=O)Nc2cccc(N(C)C)c2)C(=O)N(c2ccccc2F)c2ccccc21 (single isomer, unassigned; (+)) [listing 1 of 2 here] | 200 nM | – |
| O=C(Nc1cccc(C(=O)OCCN2CCOCC2)c1)NC1C(=O)N(CC23C[C@H]4C[C@@H](C2)C[C@@H](C3)C4)c2ccccc2N(c2ccccc2)C1=O (single isomer, unassigned; (+)) | 339 nM | 603 |
| O=C(Nc1cccc(CO)c1)NC1C(=O)N(CC23C[C@H]4C[C@@H](C2)C[C@@H](C3)C4)c2ccccc2N(c2ccccc2)C1=O (single isomer, unassigned; (+)) | 2140 nM | 12000 |
| CC(C)CCN1C(=O)C(NC(=O)Nc2cccc(N(C)C)c2)C(=O)N(c2ccccc2F)c2ccccc21 (single isomer, unassigned; (+)) [listing 2 of 2 here] | – | 933 |
| CC(O)C(O)Nc1cccc(NC(=O)NC2C(=O)N(CC34C[C@H]5C[C@@H](C3)C[C@@H](C4)C5)c3ccccc3N(c3ccccc3)C2=O)c1 (single isomer, unassigned; (+)) [listing 2 of 2 here] | – | 11000 |
| O=C(Nc1ccccc1)NC1C(=O)N(CC23C[C@H]4C[C@@H](C2)C[C@@H](C3)C4)c2ccccc2N(c2ccccc2)C1=O (single isomer, unassigned; (-)) | 479 nM | – |
| CC(C)CCN1C(=O)C(NC(=O)Nc2cccc(N(C)C)c2)C(=O)N(c2ccccc2F)c2ccccc21 (single isomer, unassigned; (-)) [listing 1 of 2 here] | 72.4 nM | – |
| CC(C)CCN1C(=O)C(NC(=O)Nc2cccc(N(C)C)c2)C(=O)N(c2ccccc2F)c2ccccc21 (single isomer, unassigned; (-)) [listing 2 of 2 here] | – | 39 |
